Data taken from ChEMBL document CHEMBL1142365, “Synthesis and evaluation of stilbenylbenzoxazole and stilbenylbenzothiazole derivatives for detecting beta-amyloid fibrils” (Bioorg Med Chem Lett, 2008).

Assay: Displacement of [125I]TZDM from beta amyloid protein 42
In short: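 Competition binding against [125I]TZDM on pre-formed Ab42 aggregates. Mixtures incubated 3 h at room temperature. Bound and free radioligand separated by vacuum filtration through GF/B filters, then two washes with 10% EtOH at room temperature. Filter-bound radioactivity counted by gamma counter. Ki obtained by nonlinear regression of the inhibition data.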
A Ki of 0.41 nM was found for `Nc1ccc(/C=C/c2ccc(-c3nc4cc(OCCF)ccc4s3)cc2)cc1` in this work. A Ki of 0.1 nM was found for `CNc1ccc(/C=C/c2ccc(-c3nc4cc(OCCF)ccc4s3)cc2)cc1` in this work. A Ki of 0.32 nM was found for `Nc1ccc(/C=C/c2ccc(-c3nc4cc(OCCF)ccc4o3)cc2)cc1` in this work. A Ki of 0.38 nM was found for `CNc1ccc(/C=C/c2ccc(-c3nc4cc(OCCCF)ccc4s3)cc2)cc1` in this work. A Ki of 0.49 nM was found for `CN(C)c1ccc(/C=C/c2ccc(-c3nc4cc(OCCCF)ccc4s3)cc2)cc1` in this work. A Ki of 0.5 nM was found for `CNc1ccc(/C=C/c2ccc(-c3nc4ccc(OCCF)cc4o3)cc2)cc1` in this work. A Ki of 0.47 nM was found for `Nc1ccc(/C=C/c2ccc(-c3nc4ccc(OCCF)cc4o3)cc2)cc1` in this work. A Ki of 0.45 nM was found for `CNc1ccc(/C=C/c2ccc(-c3nc4cc(OCCCF)ccc4o3)cc2)cc1` in this work. A Ki of 0.35 nM was found for `CN(C)c1ccc(/C=C/c2ccc(-c3nc4cc(OCCF)ccc4s3)cc2)cc1` in this work. A Ki of 0.59 nM was found for `Nc1ccc(/C=C/c2ccc(-c3nc4ccc(OCCCF)cc4o3)cc2)cc1` in this work. A Ki of 0.12 nM was found for `CN(C)c1ccc(/C=C/c2ccc(-c3nc4ccc(OCCCF)cc4s3)cc2)cc1` in this work. A Ki of 0.48 nM was found for `CNc1ccc(/C=C/c2ccc(-c3nc4ccc(OCCCF)cc4s3)cc2)cc1` in this work. A Ki of 0.52 nM was found for `CNc1ccc(/C=C/c2ccc(-c3nc4ccc(OCCF)cc4s3)cc2)cc1` in this work. A Ki of 0.57 nM was found for `CN(C)c1ccc(/C=C/c2ccc(-c3nc4ccc(OCCF)cc4s3)cc2)cc1` in this work. A Ki of 0.59 nM was found for `Nc1ccc(/C=C/c2ccc(-c3nc4ccc(OCCF)cc4s3)cc2)cc1` in this work. A Ki of 0.46 nM was found for `CN(C)c1ccc(/C=C/c2ccc(-c3nc4ccc(OCCCF)cc4o3)cc2)cc1` in this work. A Ki of 0.68 nM was found for `CNc1ccc(/C=C/c2ccc(-c3nc4ccc(OCCCF)cc4o3)cc2)cc1` in this work. A Ki of 0.45 nM was found for `CN(C)c1ccc(/C=C/c2ccc(-c3nc4ccc(OCCF)cc4o3)cc2)cc1` in this work. A Ki of 0.47 nM was found for `CN(C)c1ccc(/C=C/c2ccc(-c3nc4cc(OCCCF)ccc4o3)cc2)cc1` in this work. A Ki of 0.44 nM was found for `CN(C)c1ccc(/C=C/c2ccc(-c3nc4cc(OCCF)ccc4o3)cc2)cc1` in this work. A Ki of 0.74 nM was found for `CNc1ccc(/C=C/c2ccc(-c3nc4cc(OCCF)ccc4o3)cc2)cc1` in this work. A Ki of 0.45 nM was found for `Nc1ccc(/C=C/c2ccc(-c3nc4cc(OCCCF)ccc4o3)cc2)cc1` in this work. A Ki of 0.55 nM was found for `Nc1ccc(/C=C/c2ccc(-c3nc4ccc(OCCCF)cc4s3)cc2)cc1` in this work. A Ki of 0.42 nM was found for `Nc1ccc(/C=C/c2ccc(-c3nc4cc(OCCCF)ccc4s3)cc2)cc1` in this work. A Ki of 0.77 nM was found for `[11CH3]Nc1ccc(-c2nc3ccc(O)cc3s2)cc1` [PITTSBURGH COMPOUND B] in this work.
